Measurements: ChEMBL document CHEMBL3994624, “Antimalarial Pyrido[1,2-a]benzimidazoles: Lead Optimization, Parasite Life Cycle Stage Profile, Mechanistic Evaluation, Killing Kinetics, and in Vivo Oral Efficacy in a Mouse Model” (J Med Chem, 2017)
In brackets after ≈: the same amount, converted by molar mass. Activity calls are given as the source filed them. The rule behind the calls is not given here.

What was measured:
Plasmodium berghei [1] = test: Antimalarial activity against GFP-fused Plasmodium berghei ANKA liver stage infected in HuH7 cells pretreated for 1 hr followed by parasite infection after 48 hrs by luciferase reporter gene assay; assay type: functional, cell-based; details: Huh-7
Ferriprotoporphyrin IX [2] = test: Inhibition of beta hematin formation in water/NP40/DMSO solution after 5 hrs
Plasmodium falciparum [3] = test: Anti-plasmodial activity against multidrug resistant Plasmodium falciparum K1 by [3H]-hypoxanthine incorporation assay; assay type: functional
In short: (§1)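 P. falciparum asexual blood-stage growth inhibition by [3H]hypoxanthine incorporation; chloroquine and artesunate run as reference drugs in every experiment; IC50 given as mean of ≥2 independent experiments.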

Plasmodium falciparum [4] = test: Anti-plasmodial activity against chloroquine-sensitive Plasmodium falciparum NF54 by [3H]-hypoxanthine incorporation assay; assay type: functional; in short: as §1
CHO = test: Cytotoxicity against CHO cells after by MTT assay; assay type: cell-based; details: Cricetulus griseus
[5] = Selectivity index, ratio of IC50 for CHO cells to IC50 for chloroquine-sensitive Plasmodium falciparum NF54; assay type: toxicity; details: hamster, read-out: Ratio IC50
In short: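 Selectivity index = IC50 CHO / IC50 PfNF54.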

[6] = Metabolic stability in Balb/c mouse liver microsomes assessed as compound remaining at 1 uM in presence of NADPH after 30 mins by LC-MS/MS analysis; assay type: ADME, microsome; details: read-out: Stability
In short: (§2)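 Mouse and human liver microsomes; % compound remaining after 30 min.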

[7] = Metabolic stability in human liver microsomes assessed as compound remaining at 1 uM in presence of NADPH after 30 mins by LC-MS/MS analysis; assay type: ADME, microsome; details: read-out: Stability; in short: as §2
Plasmodium falciparum [8] = test: Anti-plasmodial activity against chloroquine-sensitive Plasmodium falciparum NF54 late 4/5 stage gametocytes after 48 hrs by luciferin-luciferase reaction based bioluminescence assay; assay type: functional; details: NF54, 48 h
Plasmodium falciparum [9] = test: Ratio of IC50 for chloroquine-sensitive Plasmodium falciparum NF54 early 2/3 stage gametocytes to IC50 for chloroquine-sensitive Plasmodium falciparum NF54 late 4/5 stage gametocytes; assay type: functional
In short: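 Early (stage II/III) and late (stage IV/V) gametocytes tested in parallel luciferase reporter assays; stage preference = EG IC50/LG IC50.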

Huh-7 = test: Cytotoxicity against human HuH7 cells at 1 to 10 uM after 48 hrs by Alamarblue assay; assay type: cell-based; details: huh-7, 48 h
Plasmodium falciparum [10] = test: Ratio of IC50 for chloroquine-sensitive Plasmodium falciparum NF54 after 24 hrs to IC50 for chloroquine-sensitive Plasmodium falciparum NF54 after 72 hrs; assay type: functional
Ferriprotoporphyrin IX [11] = test: Inhibition of beta hematin formation in ring stage of chloroquine-sensitive Plasmodium falciparum NF54 assessed as decrease in haemozoin level after 36 hrs by UV-vis spectra analysis
In short: (§3)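 Synchronized ring-stage parasites treated with increasing drug concentrations, then cellular fractionation. Free haem and haemozoin quantified as iron (fg/cell) and compared with untreated control; significance by p-values; parasite survival overlaid.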

Ferriprotoporphyrin IX [12] = test: Inhibition of beta hematin formation in ring stage of chloroquine-sensitive Plasmodium falciparum NF54 assessed as increase in free heme level after 36 hrs by UV-vis spectra analysis; in short: as §3
Plasmodium berghei [13] = test: Antimalarial activity against GFP-fused Plasmodium berghei ANKA infected in mouse assessed as protection against parasitemia at 50 mg/kg, po administered once daily for 4 days measured 30 days post infection by light microscopy; assay type: functional, organism-based
In short: (§4)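 P. berghei-infected mice, 3 per group. Compound formulated in 90/10 Tween80/ethanol (v/v), diluted 10-fold with water, given orally once daily at 4, 24, 48 and 72 h post-infection. Outcomes: % parasitemia reduction versus untreated control, mean survival days, and cured/infected. Mice with <40% reduction euthanized on day 4.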

Plasmodium berghei [14] = test: Antimalarial activity against GFP-fused Plasmodium berghei ANKA infected in mouse assessed as protection against parasitemia at 25 mg/kg, po administered once daily for 4 days measured 30 days post infection by light microscopy; assay type: functional, organism-based
Plasmodium berghei [15] = test: Antimalarial activity against GFP-fused Plasmodium berghei ANKA infected in mouse assessed as protection against parasitemia at 12.5 mg/kg, po administered once daily for 4 days measured 30 days post infection by light microscopy; assay type: functional, organism-based
Plasmodium berghei [16] = test: Antimalarial activity against GFP-fused Plasmodium berghei ANKA infected in mouse assessed as protection against parasitemia at 6 mg/kg, po administered once daily for 4 days measured 30 days post infection by light microscopy; assay type: functional, organism-based
Plasmodium berghei [17] = test: Antimalarial activity against GFP-fused Plasmodium berghei ANKA infected in mouse assessed as protection against parasitemia at 3 mg/kg, po administered once daily for 4 days measured 30 days post infection by light microscopy; assay type: functional, organism-based; in short: as §4
[18] = Kinetic solubility of the compound in FaSSIF at pH 6.5 after 2 hrs by shake flask method; assay type: physicochemical; details: read-out: Kinetic_solubility
Plasmodium berghei [19] = test: Antimalarial activity against GFP-fused Plasmodium berghei ANKA infected in mouse assessed as reduction in parasitemia at 50 mg/kg, po administered once daily for 4 days by flow cytometry relative to control; assay type: functional; parameters: scale not given: the % may be the effect or the level left; in short: as §4
Plasmodium berghei [20] = test: Antimalarial activity against GFP-fused Plasmodium berghei ANKA infected in mouse assessed as reduction in parasitemia at 3 mg/kg, po administered once daily for 4 days by flow cytometry relative to control; assay type: functional; parameters: scale not given: the % may be the effect or the level left; in short: as §4
Plasmodium berghei [21] = test: Antimalarial activity against GFP-fused Plasmodium berghei ANKA infected in mouse assessed as reduction in parasitemia at 30 mg/kg, po administered once daily for 4 days by flow cytometry relative to control; assay type: functional; parameters: scale not given: the % may be the effect or the level left; in short: as §4
Plasmodium berghei [22] = test: Antimalarial activity against GFP-fused Plasmodium berghei ANKA infected in mouse assessed as reduction in parasitemia at 10 mg/kg, po administered once daily for 4 days by flow cytometry relative to control; assay type: functional; parameters: scale not given: the % may be the effect or the level left; in short: as §4
Plasmodium berghei [23] = test: Antimalarial activity against GFP-fused Plasmodium berghei ANKA infected in mouse assessed as mouse mean survival days at 30 mg/kg, po administered once daily for 4 days; assay type: functional
In short: (§5)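 P. berghei-infected mice (n=3 per dose) dosed orally once daily on 4 consecutive days at 4, 24, 48 and 72 h after infection; compound in 90/10 Tween80/ethanol (v/v) diluted 10-fold with water. Read-outs were % parasitemia reduction, mean survival time in days and cure; mice with <40% parasitemia reduction euthanized on day 4.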

Plasmodium berghei [24] = test: Antimalarial activity against GFP-fused Plasmodium berghei ANKA infected in mouse assessed as mouse mean survival days at 3 mg/kg, po administered once daily for 4 days; assay type: functional; in short: as §5
Plasmodium berghei [25] = test: Antimalarial activity against GFP-fused Plasmodium berghei ANKA infected in mouse assessed as mouse mean survival days at 50 mg/kg, po administered once daily for 4 days; assay type: functional; in short: as §5
Plasmodium berghei [26] = test: Antimalarial activity against GFP-fused Plasmodium berghei ANKA infected in mouse assessed as mouse mean survival days at 10 mg/kg, po administered once daily for 4 days; assay type: functional; in short: as §5
Plasmodium berghei [27] = test: Antimalarial activity against GFP-fused Plasmodium berghei ANKA infected in mouse assessed as protection against parasitemia at 10 mg/kg, po administered once daily for 4 days measured 30 days post infection by light microscopy; assay type: functional, organism-based; in short: as §4
[28] = Half life in C57/Bl6 mouse at 2.5 mg/kg, iv by LC-MS method; assay type: ADME, organism-based; details: in vivo
In short: (§6)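 Mice (n=3) given a single intravenous dose of 2.5 mg/kg in dimethylacetamide:polyethylene glycol:propylene glycol/ethanol (4:1) at 1:3:6; 24 h sampling. Parameters were fitted by nonlinear mixed-effects two-compartment model with first-order elimination.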

[29] = Half life in C57/Bl6 mouse at 10 mg/kg, po administered via gavage by LC-MS method; assay type: ADME, organism-based; details: in vivo
In short: (§7)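 Mice (n=3) given a single oral dose of 10 mg/kg as a suspension in […] HPMC; plasma sampled over 24 h. Parameters were estimated by nonlinear mixed-effects modelling with a two-compartment disposition model, first-order absorption and elimination.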

[30] = Cmax in C57/Bl6 mouse at 10 mg/kg, po administered via gavage by LC-MS method; assay type: ADME, organism-based; parameters: dose 10 mg/kg, route oral; details: in vivo; in short: as §7
[31] = Tmax in C57/Bl6 mouse at 10 mg/kg, po administered via gavage by LC-MS method; assay type: ADME, organism-based; details: in vivo; in short: as §7
[32] = Volume of distribution in C57/Bl6 mouse at 2.5 mg/kg, iv by LC-MS method; assay type: ADME, organism-based; details: in vivo; in short: as §6
[33] = Clearance in C57/Bl6 mouse at 2.5 mg/kg, iv by LC-MS method; assay type: ADME, organism-based; details: in vivo; in short: as §6
Mus musculus [34] = test: AUC (0 to infinity) in C57/Bl6 mouse at 2.5 mg/kg, iv by LC-MS method; assay type: ADME, organism-based; parameters: dose 2.5 mg/kg, time infinity, route intravenous; details: in vivo; in short: as §6
Mus musculus [35] = test: AUC (0 to infinity) in C57/Bl6 mouse at 10 mg/kg, po administered via gavage by LC-MS method; assay type: ADME, organism-based; parameters: dose 10 mg/kg, route oral, time infinity; details: in vivo; in short: as §7
[36] = Oral bioavailability in C57/Bl6 mouse at 10 mg/kg administered via gavage by LC-MS method; assay type: ADME, organism-based; details: in vivo; in short: as §7
Plasmodium falciparum [37] = test: Anti-plasmodial activity against chloroquine-sensitive Plasmodium falciparum NF54 late 4/5 stage gametocytes assessed as reduction in ATP levels after 24 hrs by BacTiter-Glo reagent based bioluminescence assay; assay type: functional; details: NF54, 24 h
Plasmodium berghei [38] = test: Antimalarial activity against GFP-fused Plasmodium berghei ANKA liver stage infected in HuH7 cells pretreated for 1 hr followed by parasite infection at 1 uM after 48 hrs by luciferase reporter gene assay; assay type: functional, cell-based

Row | Structure (SMILES) | IC50 (Plasmodium berghei [1]) | IC50 (Plasmodium falciparum [3]) | IC50 (Plasmodium falciparum [4]) | IC50 (CHO) | selectivity ratio [5] | remaining at 0.5 h, 1 µM [6] | remaining at 0.5 h, 1 µM [7] | IC50 (Plasmodium falciparum [8]) | Ratio IC50 (Plasmodium falciparum [9]) | Activity (Huh-7) | Activity (Plasmodium berghei [13]) | Activity (Plasmodium berghei [17]) | other results
1 | O=C1C(O)=C([C@H]2CC[C@H](c3ccc(Cl)cc3)CC2)C(=O)c2ccccc21 [ATOVAQUONE] | 0.001 µM | – | – | – | – | – | – | – | – | – | – | – | –
2 | CCNCCNc1cc(-c2ccc(C(F)(F)F)cc2)c(C#N)c2nc3cc(Cl)ccc3n12 | – | 0.03 µM | 0.03 µM | 8.71 µM | 362 | 75% | 87% | 0.82 µM | 1.1 | Non-Toxic | – | – | IC50 (Ferriprotoporphyrin IX [2]): < 45 µM; Ratio IC50 (Plasmodium falciparum [10]): 1.5 - 2
3 | COc1cc(NC(C)CCCN)c2ncccc2c1 (stereo unspecified) [PRIMAQUINE] | 8.42 µM | – | – | – | – | – | – | – | – | – | – | – | –
4 | CCNCCNc1cc(-c2ccc(C(F)(F)F)cc2)c(C#N)c2nc3ccccc3n12 | – | – | – | – | – | – | – | – | – | – | inactive | inactive | inhibition (Ferriprotoporphyrin IX [11]): Dose-dependent effect; inhibition (Ferriprotoporphyrin IX [12]): Dose-dependent effect; Activity (Plasmodium berghei [14]): inactive; Activity (Plasmodium berghei [15]): inactive; Activity (Plasmodium berghei [16]): inactive
5 | CCNCCNc1cc(-c2ccc(C(F)(F)F)cc2)c(C#N)c2nc3cc(Cl)cc(Cl)c3n12 | – | 0.04 µM | 0.03 µM | 11.2 µM | 431 | 87% | 87% | 1.44 µM | 1.2 | Non-Toxic | Active | inactive | solubility kinetic at 2 h [18]: 20 µM (≈ 9.85 µg/mL); Activity (Plasmodium berghei [19]): 98%; Activity (Plasmodium berghei [20]): 99.4%; Activity (Plasmodium berghei [21]): 99.4%; Activity (Plasmodium berghei [22]): 99.4%; MSD (Plasmodium berghei [23]): 30 days; MSD (Plasmodium berghei [24]): 16 days; MSD (Plasmodium berghei [25]): 30 days; MSD (Plasmodium berghei [26]): 18 days; Activity (Plasmodium berghei [27]): inactive; half-life [28]: 21 h; half-life [29]: 21 h; Cmax [30]: 0.22 µM; Tmax [31]: > 10 h; Vd [32]: 19 L/kg; clearance [33]: 0.66 L/h/kg; AUC (Mus musculus [34]): 9.52 µM·h; AUC (Mus musculus [35]): 11.4 µM·h; bioavailability [36]: 30%
6 | N#Cc1c(-c2ccc(C(F)(F)F)cc2)cc(NC2CCNCC2)n2c1nc1ccccc12 | 3.31 µM | 0.82 µM | 0.36 µM | 16.5 µM | 46 | 65% | 99% | – | 1.6 | Non-Toxic | – | – | IC50 (Plasmodium falciparum [37]): 1.16 µM; Activity (Plasmodium berghei [38]): Active
